Rows were chosen to be rich in hits. Some 2.6% of all compounds tested hit in one or more screens of this group.
Tb MetRS inh = Trypanosoma brucei MetRS inhibition; purified T. brucei MetRS, ATP depletion, Kinase-Glo luminescence; inhibition, % at 11.9 µM; actives 0.4% (n = 360,000); AID 624268;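 active = inhibition above a per-plate cutoff of the control wells' mean inhibition plus 3 SD, cut at about 5.5% in these data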;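 note: 0% = DMSO wells median and 100% = median of wells with control inhibitor compound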
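Test system – parasite MetRS enzyme · Reagent – substrates ATP, L-methionine and bulk Escherichia coli tRNA · Doses – 11.9 µM compound single dose, 0.9% DMSO · Times – 15 min enzyme-compound preincubation, 2 h reaction, 10 min detection, 25 °C · Signal – Kinase-Glo luminescence, ATP depletion format · Controls – DMSO-only wells as low control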
Granule exo inh = lytic granule exocytosis inhibition. actives 0.66% (n = 360,000). inhibition, % at 10 µM. TALL-104 LAMP-1 surface exposure, flow cytometry; cells stimulated with thapsigargin and PMA;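 active = inhibition above about 55%, limit read from the data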
iPSC survival up = increases survival of single human iPS cells; actives 0.044% (n = 360,000); survival enhancement, % at 20 µM; AID 602274; hiPSC single-cell survival, ATPlite luminescence; 100% = ROCK inhibitor wells, 0% = DMSO; in the data active = survival enhancement above about 18%;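 note: cells exposed to compounds for 16 hours before the ATP read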
MC4R ag barr = human MC4R agonism via beta-arrestin; P32245; U2OS MC4R beta-arrestin complementation, luminescence; percent of melanotan II response, DMSO zero; activation, % at 8.9 µM; actives 0.98% (n = 360,000); AID 540308;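 active = activation above a per-plate cutoff, the mean activation of sample wells on that plate plus 3 SD, cut at about 8% in these data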
Target sequence (P32245 whole entry, looked up): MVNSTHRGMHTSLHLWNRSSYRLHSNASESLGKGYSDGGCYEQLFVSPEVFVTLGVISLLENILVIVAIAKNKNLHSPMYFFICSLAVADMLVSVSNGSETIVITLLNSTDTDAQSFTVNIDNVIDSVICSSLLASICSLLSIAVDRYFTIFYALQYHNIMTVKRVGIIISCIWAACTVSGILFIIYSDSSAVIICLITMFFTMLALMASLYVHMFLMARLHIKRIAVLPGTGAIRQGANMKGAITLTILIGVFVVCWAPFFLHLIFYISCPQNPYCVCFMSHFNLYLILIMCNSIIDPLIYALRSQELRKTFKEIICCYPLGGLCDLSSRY
MC4R antagonist = blocks human MC4R cAMP signaling | P32245 | MC4R-expressing cells, MTII-stimulated cAMP, LANCE TR-FRET | inhibition, % at 6.5 µM | actives 0.48% (n = 360,000) | AID 540295;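 active = inhibition above its plate's cutoff, the mean of tested wells on that plate plus 3 SD, cut at about 29% in these data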;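 note: 0% = Melanotan II alone and 100% = Melanotan II plus saturating MCL0020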
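Material: human MC4R-expressing U2OS cells. Probe or stimulus: Melanotan II challenge. Dosing: 6.5 µM single dose. Times: 30-min compound, 1-h challenge, 1-h detection, room temperature. Technique: TR-FRET with Eu-cAMP and labeled anti-cAMP, 671 nm. Replication: singlicate.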
ABCB6 inh 2 = blocks the human ABCB6 transporter. Q9NP58. K562-ABCB6 porphyrin accumulation, flow cytometry, 1 h; stronger effect = lower value. fluorescence ratio to DMSO, % at 10 µM. actives 0.19% (n = 360,000);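 active = fluorescence ratio to DMSO below 75%, the collection mean minus 3 SD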;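 note: signal is porphyrin accumulated inside mitochondria; 100% equals median channel fluorescence of DMSO control wells; lower ratio means ABCB6 inhibition with less porphyrin fluorescence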
MC4R barr conf = human MC4R beta-arrestin agonism confirmation; shares compounds with MC4R ag barr; U2OS MC4R beta-arrestin recruitment, luminescence; scaled DMSO 0%, Melanotan II 100%; activation, % at 8.9 µM; actives 31% (n = 2,400);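 active = mean activation across replicates above the hit cutoff set in the earlier primary screen, cut at about 8% in these data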
MOR DOR agonist = activates mu-delta opioid heterodimer, MC4R agonist counter-screen | shares compounds with MC4R ag barr | U2OS PathHunter beta-arrestin, beta-gal luminescence; percent of deltorphin B response, DMSO zero | activation, % at 9.2 µM | actives 5.8% (n = 2,400);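 active = mean activation across replicates exceeds the hit threshold derived in the earlier primary screen, cut at about 18% in these data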;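 note: 100% = deltorphin B at 0.9 µM final and 0% = DMSO alone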
* hit, by the source's call; nt = no result shown.

SMILES	Tb MetRS inh	Granule exo inh	iPSC survival up	MC4R ag barr	MC4R antagonist	ABCB6 inh 2	MC4R barr conf	MOR DOR agonist
Cc1ccc(CCc2nnc(SCC(=O)Nc3cccc(Cl)c3)n2-c2ccccc2)o1	0	6	1	27*	-1	105	3	8
CC(=O)NC(=S)Nc1ccc(NC(=O)COc2ccc(Cl)cc2Cl)cc1	0	-1	1	31*	0	102	4	8
COc1cc2c(cc1OC)C(c1cccs1)N(C(=S)NC(C)C)CC2 (centres undefined)	0	0	3	-4	0	105	nt	nt
COc1ccc(C2c3ccc(O)cc3Oc3ncn4nc(-c5ccccn5)nc4c32)cc1 (centres undefined)	1	-5	0	49*	3	95	9.5*	10
Cc1cccc(S(=O)(=O)NC(=O)C2(C)CCN2C(=O)C/C=C/c2ccccc2)c1 (centres undefined)	0	-4	0	1	3	88	nt	nt
Cc1cc(=O)oc2c(C)c3occc3cc12	-1	-17	2	-2	-7	85	nt	nt
Brc1ccc(NCc2cccc3ccccc23)nc1	-1	7	5	0	0	95	nt	nt
Brc1ccccc1/C=N/Nc1ccc2ccccc2n1	-1	15	-2	-1	-3	99	nt	nt
CC(C)CN1CCN(Cc2cn(C)c3ccccc23)CC1CCO (centres undefined)	0	12	0	0	3	102	nt	nt
CCOc1ccc(C(=O)CCC(=O)NN2CCCCC2)cc1	0	6	-3	-1	3	98	nt	nt
CC(C)(CC(=O)O)CC(=O)N1CCN(c2cc(C(F)(F)F)nc3ccccc23)CC1	0	0	1	2	23	95	nt	nt
O=C(COc1ccccc1[N+](=O)[O-])Nc1ccc2c(c1)CCC2	0	3	0	13*	2	97	2	3
COc1ccc(NC(=O)c2cc(-c3ccc(C)cc3O)n[nH]2)c(OC)c1	1	2	-1	10*	15	94	-2	4
N#C/C(=C\c1cn(Cc2ccccc2)c2ccccc12)C(=O)NCc1ccco1	0	5	0	17*	7	102	1	3
CN1OC[C@@H]2CN(Cc3ccc(Cl)cc3)[C@H](c3ccc(-n4ccnc4)cc3)C[C@@H]21	0	-11	3	nt	nt	99	nt	nt
COc1ccccc1OCCn1cc(C#N)c2ccccc21	0	-2	-2	0	4	102	nt	nt
Cc1cc(C)c2nc(-c3ccccn3)cc(C(=O)NCc3ccc(S(N)(=O)=O)cc3)c2c1	-1	-1	-2	9.7*	2	98	0	5
Cc1ccc(Oc2ccc(Cl)cc2NC(=O)c2ccc(F)cc2F)cc1	-1	2	-1	11*	-1	95	1	2
CCCCNC(=O)C1C(c2ccc(C(F)(F)F)cc2)=Nc2ccccc2N1C(=O)c1cccc(C(F)(F)F)c1 (centres undefined)	0	-1	nt	nt	nt	nt	nt	nt
C=CCn1c(SCC(=O)NC(=O)NCc2ccco2)nc2sc(C)c(C)c2c1=O	-1	-1	-2	11*	-5	94	10*	6
O=C(CNC(=O)c1cccs1)N/N=C/c1c(F)cccc1Cl	0	2	0	-1	3	99	nt	nt
CCc1cccc(CC)c1NC(=O)COC(=O)C1(C)CC1(Cl)Cl (centres undefined)	-1	-1	2	-2	-5	102	nt	nt
CCC(C(=O)Nc1nnc(-c2ccco2)s1)c1ccccc1 (centres undefined)	-1	2	2	10*	15	96	2	6
CCOC(=O)Cn1c2ccc(OC)cc2c2nc3ccccc3nc21	-1	5	3	-2	-4	91	nt	nt
COc1ccc(/C=C(\NC(=O)c2ccco2)C(=O)Nc2ccc(C(C)=O)cc2)cc1	0	15	0	1	-4	99	nt	nt
SMILES	Tb MetRS inh	Granule exo inh	iPSC survival up	MC4R ag barr	MC4R antagonist	ABCB6 inh 2	MC4R barr conf	MOR DOR agonist
COc1ccc(NC(=O)Cn2cnc3c(cnn3-c3ccc(C)c(C)c3)c2=O)c(OC)c1	0	-6	1	12*	0	89	15*	7
O=C(Nc1cc(C(F)(F)F)ccc1N1CCCC1)c1cccnc1	-1	-2	0	4	-5	99	nt	nt
COc1ccc(-c2ccc(-c3noc(-c4cccs4)n3)c(OC)n2)cc1	0	-2	3	17*	-1	104	5	1
Cc1ccc(S(=O)(=O)N(C)Cc2ccc(C(=O)N/N=C/c3ccc(OC(F)F)cc3)cc2)cc1	0	-3	4	25*	-1	96	3	12
S=c1[nH]c(-c2ccccc2)cn1/N=C/c1ccccc1Br	0	4	0	-3	5	92	nt	nt
Cc1cccc(N(Cc2ccccc2)C(=O)CN2C(=O)NC3(CCCCC3C)C2=O)c1 (centres undefined)	0	-4	-2	0	5	98	nt	nt
C=CCN=C(NC#N)SCc1ccccc1Cl	-1	-2	0	0	4	90	nt	nt
CC(=O)NCCc1nc2ccccc2[nH]1	0	1	1	0	1	100	nt	nt
Cc1nn(CC(=O)N2CCN(C(=O)c3ccco3)CC2)c(C)c1[N+](=O)[O-]	0	8	5	-2	1	97	nt	nt
CN(C)c1ccccc1-c1cc(NC=O)c2ncc(-c3cccc(C(F)(F)F)c3)n2c1	0	-12	-3	27*	-6	122	27*	5
COc1ccc(Cl)cc1S(=O)(=O)Nc1ncn[nH]1	0	1	0	0	-4	95	nt	nt
CC1(C)Oc2ccc3ccc(=O)oc3c2/C(=C/Nc2ccc(O)cc2)C1=O	0	13	1	11*	24	91	23*	5
CC(Oc1ccc([N+](=O)[O-])cc1)C(=O)NCCCN1CCOCC1 (centres undefined)	0	-1	0	-3	2	105	nt	nt
COc1ccc(NC(=O)c2cc(-c3ccccn3)nc3c(C)cc(C)cc23)c(C)c1	0	4	0	12*	20	99	3	3
COc1ccc(-c2onc(C)c2-c2ccc(C(=O)OC(C)C)o2)c(O)c1	0	7	-4	12*	14	110	7	9
